Measurements published in ChEMBL document CHEMBL1127049, “Nonpeptide angiotensin II receptor antagonists. 2. Design, synthesis, and structure-activity relationships of 2-alkyl-4-(1H-pyrrol-1-yl)-1H-imidazole derivatives: profile of 2-propyl-1-[[2'-(1H-tetrazol-5-yl)-[1,1' -biphenyl]-4-yl]-methyl]-4-[2-(trifluoroacetyl)-1H-pyrrol-1-yl]-1H- …” (J Med Chem, 1993).

Experiments:
[1] = molecular target: T1, Angiotensin II receptor (AT-1) type-1 (Rattus norvegicus, UniProt P29089+P25095); experiment: Inhibitory concentration against binding of [125I]angiotensin II to rat liver expressing Angiotensin II receptor
T1 sequence (P29089 whole entry): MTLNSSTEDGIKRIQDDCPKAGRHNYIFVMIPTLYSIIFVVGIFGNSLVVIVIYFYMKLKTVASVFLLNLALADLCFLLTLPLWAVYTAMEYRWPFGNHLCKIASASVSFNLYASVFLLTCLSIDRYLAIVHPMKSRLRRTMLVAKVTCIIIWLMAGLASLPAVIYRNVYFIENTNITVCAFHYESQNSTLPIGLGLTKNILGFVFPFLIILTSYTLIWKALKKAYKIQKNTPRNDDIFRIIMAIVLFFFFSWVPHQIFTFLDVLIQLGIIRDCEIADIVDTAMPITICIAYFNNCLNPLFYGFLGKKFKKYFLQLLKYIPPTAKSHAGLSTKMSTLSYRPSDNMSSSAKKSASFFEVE
T1 sequence (P25095 whole entry): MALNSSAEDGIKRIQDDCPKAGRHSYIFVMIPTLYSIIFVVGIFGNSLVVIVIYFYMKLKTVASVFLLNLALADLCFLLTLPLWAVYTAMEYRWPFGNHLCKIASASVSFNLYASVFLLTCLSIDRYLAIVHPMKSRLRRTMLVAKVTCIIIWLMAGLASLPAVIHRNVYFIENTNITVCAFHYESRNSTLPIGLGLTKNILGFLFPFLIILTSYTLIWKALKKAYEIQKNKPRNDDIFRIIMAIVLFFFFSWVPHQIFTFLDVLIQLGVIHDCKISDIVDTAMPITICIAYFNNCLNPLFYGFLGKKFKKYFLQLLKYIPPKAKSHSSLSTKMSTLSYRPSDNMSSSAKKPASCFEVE
Outline: (§1)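 Rat liver membranes homogenized in 10 mM HEPES pH 7.4 with protease inhibitors, captopril and PMSF. Nonspecific binding defined with 1.0 µM saralasin. No BSA. IC50 by nonlinear fit to mass-action equation from at least five or six concentrations.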

[2] = test system: Rattus norvegicus; experiment: Effect on mean arterial pressure after oral dosing at 10 mg/kg to renal hypertensive rats; type: functional, Artery
Outline: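 Male Sprague-Dawley rats, bilateral renal artery clipping at 5 weeks, used 10-12 weeks later; aortic cannula to neck, 48 h recovery; rats with mean BP <150 mmHg excluded. Compound suspended in 0.5% methocel in water, oral gavage 10 mg/kg in 2 mL/kg to conscious rats (n = 5-6). BP and heart rate recorded continuously, averaged over 30-min intervals.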

[3] = test system: Rattus norvegicus; experiment: Tested in vivo for effective dose (iv) that produces inhibition of pressor response to Angiotensin II in conscious normotensive rats; type: functional
[4] = molecular target: T1, Angiotensin II receptor (AT-1) type-1; experiment: Tested for inhibitory concentration against AT1 receptor binding affinity in rat liver; outline: as §1

Row | SMILES | IC50 [1] [nM] | IC50 [4] [nM] | Change in BP [2] | ED50 [3] [µg/min/kg]
1 | CCCc1nc(-n2c(C)ccc2C)c(C(=O)OC)n1Cc1ccc(-c2ccccc2-c2nn[nH]n2)cc1 | 20.9 | – | -8 | –
2 | CCCc1nc(-n2c(C)ccc2C)c(CO)n1Cc1ccc(-c2ccccc2-c2nn[nH]n2)cc1 | 23.8 | – | – | –
3 | CCCCc1nc(-n2cccc2)c(C#N)n1Cc1ccc(-c2ccccc2-c2nn[nH]n2)cc1 | 209 | – | – | –
4 | CCCCc1nc(Cl)c(C(=O)O)n1Cc1ccc(-c2ccccc2-c2nn[nH]n2)cc1 [CARBOXYLIC ACID METABOLITE] | – | – | -22 | 13.6
5 | CCCc1nc(-n2cccc2)c(/C=C(\C)C(=O)OCC)n1Cc1ccc(-c2ccccc2-c2nn[nH]n2)cc1 | 2.8 | – | -12 | –
6 | CCCc1nc(-n2c(C)ccc2C)c(C=O)n1Cc1ccc(-c2ccccc2-c2nn[nH]n2)cc1 | 13.7 | – | – | –
7 | CCCCc1nc(-n2cccc2)cn1Cc1ccc(-c2ccccc2-c2nn[nH]n2)cc1 | 27 | – | – | –
8 | CCCc1nc(-n2cccc2)c(C#N)n1Cc1ccc(-c2ccccc2-c2nn[nH]n2)cc1 | 332 | – | – | –
9 | COC(=O)c1c(-n2c(C)ccc2C)nc(C2CC2)n1Cc1ccc(-c2ccccc2-c2nn[nH]n2)cc1 | 65.5 | – | – | –
10 | CCCc1nc(-n2c(Cl)ccc2Cl)c(C(=O)OCC)n1Cc1ccc(-c2ccccc2-c2nn[nH]n2)cc1 | 3.93 | – | – | –
11 | CCCc1nc(-n2cccc2)cn1Cc1ccc(-c2ccccc2-c2nn[nH]n2)cc1 | 5.6 | – | – | –
12 | CCCCc1nc(Cl)c(CO)n1Cc1ccc(-c2ccccc2-c2nnn[nH]2)cc1 [LOSARTAN] | – | – | -27 | 75.9
13 | CCCc1nc(-n2c(C)ccc2C)c(C#N)n1Cc1ccc(-c2ccccc2-c2nn[nH]n2)cc1 | 188 | – | – | –
14 | Cc1ccc(C)n1-c1nc(C2CC2)n(Cc2ccc(-c3ccccc3-c3nn[nH]n3)cc2)c1C(=O)O | 2.81 | – | -11 | –
15 | CCCc1nc(-n2c(C)ccc2C)c(/C=C/C(=O)O)n1Cc1ccc(-c2ccccc2-c2nn[nH]n2)cc1 | 3.32 | – | -8 | 16.4
16 | CCCc1nc(-n2c(C)ccc2CCC)c(C(=O)OC)n1Cc1ccc(-c2ccccc2-c2nn[nH]n2)cc1 | 15.1 | – | – | –
17 | CCCCc1nc(-n2cccc2)c(C(=O)c2ccccc2)n1Cc1ccc(-c2ccccc2-c2nn[nH]n2)cc1 | 23.3 | – | – | –
18 | CCCc1nc(-n2c(C)ccc2C)c(/C=C/C(=O)OC)n1Cc1ccc(-c2ccccc2-c2nn[nH]n2)cc1 | 21.6 | – | – | –

The next lines start with results.

Row | IC50 [1] [nM] | IC50 [4] [nM] | SMILES | Change in BP [2] | ED50 [3] [µg/min/kg]
19 | 0.8 | – | CCCc1nc(-n2cccc2C=O)c(C(=O)O)n1Cc1ccc(-c2ccccc2-c2nn[nH]n2)cc1 | – | –
20 | 25.1 | – | CCCc1nc(-n2ccc(C(=O)O)c2)c(C(=O)O)n1Cc1ccc(-c2ccccc2-c2nn[nH]n2)cc1 | – | –
21 | 0.82 | – | CCCc1nc(-n2c(C)ccc2C)c(C(=O)O)n1Cc1ccc(-c2ccccc2-c2nn[nH]n2)cc1 | -26 | –
22 | 3.64 | – | CCCc1nc(-n2cccc2C(=O)C(F)(F)F)c(C(=O)OC)n1Cc1ccc(-c2ccccc2-c2nn[nH]n2)cc1 | -28 | 36
23 | 3.57 | – | CCCCc1nc(-n2cccc2C(=O)C(F)(F)F)c(C(=O)OC)n1Cc1ccc(-c2ccccc2-c2nn[nH]n2)cc1 | -19 | –
24 | 103 | – | CCCc1nc(-n2cccc2C(=O)O)c(C#N)n1Cc1ccc(-c2ccccc2-c2nn[nH]n2)cc1 | – | –
25 | 11 | – | CCCc1nc(-n2ccc(C(=O)O)c2C)c(C(=O)O)n1Cc1ccc(-c2ccccc2-c2nn[nH]n2)cc1 | – | –
26 | 0.58 | – | CCCc1nc(-n2cccc2C(=O)C(F)(F)F)c(C(=O)O)n1Cc1ccc(-c2ccccc2-c2nn[nH]n2)cc1 | -29 | 6.23
27 | 4 | – | CCCc1nc(-n2cccc2)c(/C=C/C(=O)O)n1Cc1ccc(-c2ccccc2-c2nn[nH]n2)cc1 | – | –
28 | 158 | – | CCCc1nc(-n2ccc(C(=O)OCC)c2)c(C(=O)OC)n1Cc1ccc(-c2ccccc2-c2nn[nH]n2)cc1 | – | –
29 | 2.5 | – | CCCc1nc(-n2cccc2)c(/C=C(\C)C(=O)O)n1Cc1ccc(-c2ccccc2-c2nn[nH]n2)cc1 | – | –
30 | 8.76 | – | CCCc1nc(-n2cccc2C(=O)O)c(C(N)=O)n1Cc1ccc(-c2ccccc2-c2nn[nH]n2)cc1 | – | –
31 | 18.8 | – | CCCc1nc(-n2ccc(C(=O)OC)c2C)c(C(=O)OC)n1Cc1ccc(-c2ccccc2-c2nn[nH]n2)cc1 | – | –
32 | 2.37 | – | CCCCc1nc(-n2cccc2C(=O)C(F)(F)F)c(C(=O)O)n1Cc1ccc(-c2ccccc2-c2nn[nH]n2)cc1 | -16 | –
33 | 233 | – | CCCc1nc(-n2cccc2C(O)C(F)(F)F)c(C#N)n1Cc1ccc(-c2ccccc2-c2nn[nH]n2)cc1 (stereo not given) | – | –
34 | 0.14 | – | CCCc1nc(-n2c(Cl)ccc2Cl)c(C(=O)O)n1Cc1ccc(-c2ccccc2-c2nn[nH]n2)cc1 | – | –
35 | 22 | – | CCCc1nc(-n2ccc(C(=O)OCC)c2)c(C(=O)O)n1Cc1ccc(-c2ccccc2-c2nn[nH]n2)cc1 | – | –
36 | 171 | – | CCCc1nc(-n2cccc2C(=O)C(F)(F)F)c(C#N)n1Cc1ccc(-c2ccccc2-c2nn[nH]n2)cc1 | – | –
37 | 53.3 | – | CCCc1nc(-n2cccc2C(=O)OC)c(C#N)n1Cc1ccc(-c2ccccc2-c2nn[nH]n2)cc1 | – | –
38 | 0.9 | – | CCCc1nc(-n2c(C)ccc2CCC)c(C(=O)O)n1Cc1ccc(-c2ccccc2-c2nn[nH]n2)cc1 | -6 | –
39 | 1.71 | – | CCCc1nc(-n2cccc2)c(C(=O)O)n1Cc1ccc(-c2ccccc2-c2nn[nH]n2)cc1 | -25 | 27
40 | – | 3.4 | CCCc1nc(C(F)(F)C(F)(F)F)c(C(=O)O)n1Cc1ccc(-c2ccccc2-c2nn[nH]n2)cc1 | – | –
41 | 11.2 | – | CCCc1nc(-n2cccc2C(=O)O)c(C(=O)O)n1Cc1ccc(-c2ccccc2-c2nn[nH]n2)cc1 | – | –
42 | 12.2 | – | CCCc1nc(-n2cccc2)c(C(=O)OCC)n1Cc1ccc(-c2ccccc2-c2nn[nH]n2)cc1 | -22 | –
43 | 1.57 | – | CCCCc1nc(-n2cccc2)c(C(=O)O)n1Cc1ccc(-c2ccccc2-c2nn[nH]n2)cc1 | -27 | 38
44 | 1.04 | – | CCCc1nc(-n2cccc2C(O)C(F)(F)F)c(C(=O)O)n1Cc1ccc(-c2ccccc2-c2nn[nH]n2)cc1 (stereo not given) | – | –
45 | 1.37 | – | CCCc1nc(-n2ccc(C(=O)OC)c2C)c(C(=O)O)n1Cc1ccc(-c2ccccc2-c2nn[nH]n2)cc1 | – | –
